In the library only some 4.1% were active in any assay of this set; here they are far more common.
UBC13 inh: inhibitors of human UBC13 polyubiquitin chain formation; P61088; TR-FRET; inhibition, % at 20 µM; 0.47% of 330,000 active; in the data active = inhibition above about 45%, passing the limit was not always enough
CHOP UPR activ: apoptotic UPR (CHOP) activation; activation, % at 10 µM; CHO-CHOP luciferase reporter, luminescence; percent of tunicamycin response over DMSO baseline; AID 449763; 0.34% of 330,000 active;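 active = at 10 µM dose, activation of 40% or more, normalized to positive control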;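 also: 100% = tunicamycin at 10 µg/mL and 0% = DMSO alone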
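Assay system: CHO-CHOP cells, stable luciferase reporter of PERK-eIF2a-CHOP signalling / Buffer or medium: F12 plus 10% serum / Compound dosing: one dose, 10 µM in 0.5% DMSO / Times: 6 h compound treatment, 37 °C / Technique: luciferase luminescence / Read-out: % reporter activation, DMSO baseline versus tunicamycin full activation / Benchmarks: tunicamycin and DMSO controls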
Mdm2-MdmX inh: inhibitors of human Mdm2/MdmX interaction | 3% of 330,000 active | inhibition, % at 8 µM | O15151+Q00987 | SaOS-2 split-luciferase Mdm2/MdmX complementation, luminescence | AID 485346;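 active = inhibition of at least 50% at 8 µM in the primary screen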
UPR XBP1 act: activators of adaptive arm of unfolded protein response (XBP1); activation, % at 20 µM; CHO-XBP1 luciferase reporter, IRE1-XBP1 UPR activation, luminescence; percent of tunicamycin response, DMSO as zero; 0.33% of 330,000 active;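 active = versus positive control, 20 µM dose yields 30% or more activation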;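 also: 100% = tunicamycin at 10 µg/mL and 0% = DMSO only wells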
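Material: IRE1-XBP1 luciferase reporter CHO line / Quantity: one thousand reporter cells per well / Buffer or medium: F12 with 10% serum / Compound: 20 µM single concentration, DMSO 1% / Times: 6 h treatment, 37 °C / Detection: Steady-Glo luciferase glow luminescence, 10 min after reagent addition / Benchmarks: tunicamycin high, DMSO low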
Apaf1 inhib: human Apaf-1 inhibition. O14727. AID 489030. 0.71% of 330,000 active. reconstituted apoptosome caspase-3 activity, DEVD-Rh110 fluorescence. inhibition, % at 20 µM; active = inhibition of at least 40% at 20 µM;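 also: plate controls were DMSO wells for no effect and DEVD-CHO caspase inhibitor wells for full effect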
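Material: reconstituted apoptosome with Apaf-1, cytochrome c, caspase-9, procaspase-3, dATP / Buffer or medium: pH 7.5 Hepes buffer with CHAPS, BSA, DTT / Also added: cytochrome c with DEVD-Rh110 / Schedule: compound with Apaf-1, dATP, procaspase-3 30 min, then 50 min reaction, room temperature / Technique: rhodamine 110 fluorescence at Ex 480/Em 540 nm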
CHOP UPR conf: confirmation of apoptotic unfolded protein response (CHOP) activators; shares compounds with CHOP UPR activ; CHO-CHOP cells, CHOP-luciferase reporter luminescence; percent of tunicamycin response, DMSO as zero; activation, % at 10 µM; 64% of 1,000 active; AID 463112; in the data active = activation above about 33%;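 also: 0% = DMSO wells and 100% = tunicamycin 10 µg/mL wells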
Starred values were filed as active, the others as inactive; x = not tested or not shown.

SMILES	UBC13 inh	CHOP UPR activ	Mdm2-MdmX inh	UPR XBP1 act	Apaf1 inhib	CHOP UPR conf
O=C(C=C=Nc1ccccc1)C(=O)N=C=Cc1ccccc1	-28	225*	40	1	6	135*
CCN1CCN(c2ccc(S(=O)(=O)N3CCOCC3)cc2NC(=O)/C=C/c2ccc(C)cc2)CC1	4	2	26	0	6	x
COc1ccc(N(CC(=O)NCc2ccc(C)cc2)S(=O)(=O)c2c(C)nn(C)c2C)cc1	-5	2	5	-3	-9	x
COc1ccc(N2C(=O)C(Cl)=C(Oc3cccc(OC)c3)C2=O)cc1	-11	94*	23	-6	1	31
COCCNC(=O)Cn1cc(/C=N/NC(=O)c2ccc(Oc3ccc(O)cc3)cc2)c2ccccc21	18	0	-13	-1	7	x
Cc1ccc(-c2ccc(/C=C/C(=O)c3ccccc3)o2)cc1	-2	193*	45	0	14	2
O=C(Nc1ccccc1)c1ccc2nc(-c3ccco3)c(-c3ccco3)nc2c1	-19	1	13	0	60*	x
CCOc1cc(/C=C(/C#N)c2nc3ccccc3[nH]2)ccc1OCc1ccc(C(=O)O)o1	-19	1	11	-1	4	x
COc1cccc(NC(=O)[C@H](C)NC(=O)C2CCN(S(=O)(=O)c3ccc(C)cc3)CC2)c1	7	-1	10	1	-17	x
O=C(NCCO)Nc1ccc2nc(-c3ccco3)c(-c3ccco3)nc2c1	45	0	23	1	71*	x
Cc1cc(SCC(=O)N/N=C/c2ccc(O)c(O)c2)c(C)cc1Br	4	57*	22	23	-1	20
COCCNC(=O)C1CC2Cn3c(nc4cc5ccccc5cc43)C2N1C (stereo unspecified)	1	-1	14	1	-2	x
O=C(N/N=C/c1ccc(Br)s1)c1ccco1	0	5	-22	9	-13	x
Cc1ccc(C(=O)COc2ccc3c(C)cc(=O)oc3c2)cc1	3	1	7	-2	0	x
N=C1N(/N=C/c2ccccc2)C(=Nc2ccccc2)C(=S)N1c1ccccc1	-14	76*	-48	4	9	8
CC(C)c1ccc(/C=C/C(=O)n2nnc3ccccc32)cc1	-6	69*	24	2	12	17
CC(Cc1ccc(O)c(O)c1)C(C)Cc1ccc(O)c(O)c1 (stereo unspecified)	13	83*	-4	-2	24	23
Cc1nn(-c2cccc3cccnc23)c(=O)c2ccccc12	6	45*	0	0	-5	-1
COc1cccc(NC(=O)CN(C)C(=O)CSc2ccc3c(c2)OCCO3)c1	-4	1	21	-1	4	x
COc1cc(NC(=O)C2=CC(c3cccs3)=NS(=O)(=O)N2C)cc(OC)c1OC	0	-1	19	0	4	x
Cc1ccccc1CN1CCN(C(=O)CC(C)C)CC1	-5	2	12	-3	-9	x
Cc1noc(C)c1S(=O)(=O)N(Cc1ccccc1)C(C)C	-8	-2	-5	-5	5	x
COc1ccc(-c2cc(C(F)F)n3ncc(C(=O)n4ccnc4C)c3n2)cc1	14	131*	37	-4	9	135*
Cc1ccc(CNCCC2=CCCCC2)cc1	20	3	10	1	-16	x
O=C(Cc1cc(=O)[nH][nH]1)N/N=C/c1ccccc1Cl	-2	0	8	-2	77*	x
SMILES	UBC13 inh	CHOP UPR activ	Mdm2-MdmX inh	UPR XBP1 act	Apaf1 inhib	CHOP UPR conf
COc1ccc(C(=O)N2CCN(c3ccccc3)CC2)cc1S(=O)(=O)N1CCCC1	-5	1	7	-4	12	x
Cc1cccc(NC(=S)N=Nc2c(O)n(CN3CCOCC3)c3ccccc23)c1C	30	11	35	4	12	x
CCOc1ccc(N2C(=O)Nc3ccccc3C2(O)C(=O)N2CCN(c3ccccn3)CC2)cc1 (stereo unspecified)	-5	1	0	1	-10	x
O=C(Nc1scc(-c2ccc(Br)cc2)c1C(=O)O)c1ccccc1F	-1	56*	-5	5	-3	5
Cc1ccc(C(=O)/C=C/C(=O)c2ccc(C)cc2)cc1	-10	139*	44	-7	15	370*
Nc1nc(-c2ccccn2)nc(N)c1Cc1ccc(Cl)cc1Cl	3	34	40	43*	10	x
CC1(C)CC(=O)C(=Cc2cn(-c3ccccc3)nc2-c2ccc(Cl)cc2)C(=O)C1	-23	288*	37	27	19	221*
CCCCN(C(=O)c1c(CC)noc1C)c1c(N)n(CCC)c(=O)[nH]c1=O	4	0	-6	-3	-2	x
COC(=O)c1cccc(NC(=O)CCCOc2cccc(C)c2)c1	0	-2	17	-2	3	x
O=C1C=CC(=O)C(C2=C3C(=O)N(CCc4ccccc4)CC(=O)N3CCC2)=C1	-13	131*	27	-3	15	49*
COc1ccccc1/C=C/C(=O)OCC(=O)NCc1ccco1	7	3	-33	1	2	x
Cc1ccc(C(C(=O)NC2CCCCC2)N(C(=O)c2csnn2)C2CC2)cc1 (stereo unspecified)	8	-1	-3	-1	3	x
Cc1[nH]c2ccccc2c1CN1CCN(c2ccccn2)CC1	3	50*	15	25	-7	8
COC(=O)c1ccccc1S(=O)(=O)N1CCC(C(=O)OC(C)C(=O)Nc2ccc(NC(C)=O)cc2)CC1 (stereo unspecified)	5	0	11	-3	-5	x
O=C(Oc1oc(-c2ccco2)nc1C=Nc1ccc(Cl)cc1)c1ccco1	-20	77*	0	9	1	76*
O=C(NC(=S)Nc1ccc(NC(=O)c2ccccc2)cc1)c1ccc(F)cc1	-4	5	16	5	-4	x
Cc1ccc(CN2CCN(/N=C/c3ccc(O)c(O)c3)CC2)cc1	6	147*	14	19	-2	106*
O=C(/C=C/Sc1ccccc1)c1ccc(Cl)cc1	-3	113*	40	29	-3	104*
CCCCn1cc(S(=O)(=O)c2ccccc2)c(=O)c2cc(C)ccc21	-4	-1	21	-3	-2	x
O=C(N/N=C/c1ccc(O)c(O)c1)c1cc(-c2ccccc2)nc2ccccc12	-9	99*	-4	34*	12	25
CCCOc1ccc(N2C(=O)CC(N(O)c3ccccc3)C2=O)cc1 (stereo unspecified)	-11	192*	-35	5	21	170*
Cc1cc(C(N)=O)c2ccccc2n1	-2	-2	14	0	-7	x
COc1ccc(C(=O)N2CCN(S(=O)(=O)c3ccc4c(c3)OCCO4)CC2)cc1OC	7	-1	1	-1	-5	x
CCOC(=O)C(=Cc1ccc(-n2cncn2)cc1)C(=O)OCC	0	119*	31	-3	-3	93*
C/C(=N\OCc1ccc(C#N)cc1)c1ccc(S(=O)(=O)N(C)C)cc1	-3	41*	1	4	24	6
